Assay outcomes deposited in PubChem by Broad Institute.
The sample as a whole holds a higher share of hits than the screen did.
E-selectin induc = induces E-selectin expression in human endothelial cells; activation, % at 7.58 µM; HUVEC E-selectin immunofluorescence imaging; normalized: neutral wells 0, TNF-alpha wells 100; AID 686992; actives 0.37% (n = 260,000); P16581;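 active = mean E-selectin-positive cell signal at least 10% of the positive control, reached in at least 60% of replicates, without over 20% cell loss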
Target sequence (P16581 whole entry, looked up): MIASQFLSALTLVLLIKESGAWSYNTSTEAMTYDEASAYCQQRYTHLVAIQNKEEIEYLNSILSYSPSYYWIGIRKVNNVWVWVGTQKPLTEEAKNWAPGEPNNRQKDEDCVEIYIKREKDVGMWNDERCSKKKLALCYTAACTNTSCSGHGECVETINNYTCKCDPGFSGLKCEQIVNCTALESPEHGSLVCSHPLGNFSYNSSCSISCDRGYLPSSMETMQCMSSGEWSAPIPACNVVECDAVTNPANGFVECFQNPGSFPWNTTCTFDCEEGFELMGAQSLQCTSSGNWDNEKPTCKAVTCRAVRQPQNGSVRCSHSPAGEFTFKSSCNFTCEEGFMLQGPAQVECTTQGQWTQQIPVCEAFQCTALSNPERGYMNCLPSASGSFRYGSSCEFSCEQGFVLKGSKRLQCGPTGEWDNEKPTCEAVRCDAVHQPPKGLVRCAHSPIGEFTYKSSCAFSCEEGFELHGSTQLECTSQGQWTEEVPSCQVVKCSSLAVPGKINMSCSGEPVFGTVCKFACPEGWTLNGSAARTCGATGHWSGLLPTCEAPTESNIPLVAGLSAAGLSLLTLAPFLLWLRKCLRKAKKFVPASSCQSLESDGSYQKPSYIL
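Material: HUVEC primary endothelial cells; Amount: 3,000 cells per well; Dosing: single concentration; Medium: EGM-2 growth medium on 0.1% gelatin-coated wells; Read-out basis: percent E-selectin-positive cells; Signal: immunofluorescence imaging; Control set: TNF-alpha, DMSO.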
Large screens that a line does not name were inactive.

Cc1ccc(-n2c(-c3cccs3)nc3nc4ccccc4nc32)cc1	none
COCC(=O)N1C[C@H](C)[C@H](OC)CN(C)C(=O)c2cc(NC(=O)c3ccc(OC)cc3)ccc2OC[C@H]1C	none
CC12CCC(=O)N1C(C(=O)Nc1cc(Cl)ccc1N1CCOCC1)CS2 (configuration not stated)	E-selectin induc 135
C[C@@H]1CN([C@H](C)CO)C(=O)Cc2cc(NC(=O)CCN3CCOCC3)ccc2O[C@H]1CN(C)C(=O)Nc1ccccc1	none
COc1ccc(-c2cc(N3CCN(CCO)CC3)n3nccc3n2)cc1	none
C[C@@H]1CN([C@H](C)CO)C(=O)Cc2cc(NC(=O)CCCCCC(=O)Nc3ccccc3N)ccc2O[C@H]1CN(C)Cc1ccc2c(c1)OCO2	none
CCCNC(=O)C[C@@H]1C[C@H]2c3cc(NS(=O)(=O)c4ccc(OC)cc4)ccc3O[C@H]2[C@@H](CO)O1	none
C[C@H](CO)N1C[C@H](C)[C@H](CN(C)Cc2ccc(C(F)(F)F)cc2)Oc2ccc(NC(=O)Nc3ccccc3)cc2CC1=O	none
COc1ccc2c3c(n(C)c2c1)[C@H](CO)N(C(=O)c1ccc(F)cc1)CC31CN(C(=O)c2ccc(F)cc2)C1	none
COc1ccc(NC(=O)N[C@@H]2CC[C@@H](CCNC(=O)c3cc(Cl)cc(Cl)c3)O[C@H]2CO)cc1	none
O=C(N[C@@H]1CC[C@@H](CCn2cc(C3(O)CCCC3)nn2)O[C@@H]1CO)c1ccccc1F	none
COc1ccccc1OCCNC(=O)C1CC(=O)N(c2ccc3c(c2)OCCO3)C1 (configuration not stated)	none
CN1/C(=C\C=O)C(C)(C)c2ccccc21	none
Cc1noc(C)c1NC(=O)Nc1ccc2c(c1)C(=O)N([C@H](C)CO)C[C@H](C)[C@@H](CN(C)Cc1ccccc1)OCCCC[C@@H](C)O2	none
O=C(C1CCCCC1)N1CC(=O)N2[C@H](CO)[C@@H](c3ccc(-c4cccnc4)cc3)[C@@H]2C1	none
Cc1noc(C)c1NC(=O)Nc1ccc2c(c1)CC(=O)N([C@@H](C)CO)C[C@@H](C)[C@@H](CN(C)S(C)(=O)=O)O2	none
CN1\C(=C/C=C/C=C/C=[N+](C)C)C(C)(C)c2ccccc21	E-selectin induc 188
COc1ccc(NC(=O)C[C@H]2CC[C@H]3[C@@H](COc4ccc(NC(C)=O)cc4C(=O)N3C)O2)cc1	none
C[C@H]1CN([C@@H](C)CO)C(=O)c2cccc(NS(C)(=O)=O)c2O[C@H]1CN(C)Cc1ccccc1	none
Cc1cn2c(N)c(C=C3C=C(Cl)C(=O)C(Cl)=C3)c(=O)nc2s1	E-selectin induc 142
CO[C@H]1CN(C)C(=O)c2cc(NC(=O)c3ccc4c(c3)OCO4)ccc2OC[C@H](C)N(CCC(F)(F)F)C[C@@H]1C	none
CCOC(=O)N1CCN(c2c(N3CCN(c4ccc(OC)cc4)CC3)c(=O)c2=O)CC1	none
C[C@@H]1CN([C@H](C)CO)C(=O)c2cc(C3=CCCC3)cnc2O[C@H]1CN(C)C(=O)C1CCOCC1	none
O=C(NCC[C@@H]1CC[C@H](NC(=O)C2CCCCC2)[C@@H](CO)O1)c1ccc(F)cc1	none
COc1ccc(S(=O)(=O)Nc2ccc3c(c2)CC(=O)N([C@H](C)CO)C[C@@H](C)[C@H](CN(C)C(=O)NC2CCCCC2)O3)cc1	E-selectin induc 48
Cc1nc(NC(=O)CCN2C(=O)C3CC=CCC3C2=O)sc1C (configuration not stated)	none
[O-][n+]1cccc2ncc3cscc3c21	E-selectin induc 431.3
Cc1cccc(-c2cc(NCCc3cccnc3)n3nccc3n2)c1	none
CCN(CC)C(=O)Cn1nnc(-c2ccc(C)o2)n1	none
C[C@H]1CN([C@@H](C)CO)C(=O)c2cccc(NC(=O)C3CCOCC3)c2O[C@@H]1CN(C)Cc1ccccc1	none
C[C@@H]1CN([C@@H](C)CO)C(=O)c2cccc(NC(=O)C3CCCCC3)c2O[C@H]1CN(C)C(=O)Nc1ccc(F)cc1	none
O=C(C[C@@H]1CC[C@H](NC(=O)c2cccnc2)[C@@H](CO)O1)NCc1ccc(Cl)c(Cl)c1	none
CC(C)NC(=O)N1[C@H](CO)[C@H](c2ccccc2)C12CN(C(=O)c1ccccn1)C2	none
O=C(c1ccc2c(c1)OCO2)N1CC2(C1)[C@H](c1ccccc1)[C@@H](CO)N2C(=O)C1CCC1	none
C[C@H](CO)N1C[C@H](C)[C@H](CN(C)Cc2ccccc2)Oc2ccc(NC(=O)CCCCCC(=O)Nc3ccccc3N)cc2CC1=O	none
CCOC(=O)c1sc(NC(=O)CCC(=O)O)nc1C	none
C[C@H]1CN([C@@H](C)CO)C(=O)Cc2cc(NC(=O)Nc3ccc(C(F)(F)F)cc3)ccc2O[C@@H]1CN(C)Cc1ccc(Oc2ccccc2)cc1	none
Cc1ccc(C(=O)Nc2nnc(S(=O)(=O)N3CCCCCC3)s2)cc1	none
Cc1cccc(C(=O)NCC(=O)Nc2ccncc2)c1	none
C=CCOc1cccc(C2C(C(=O)c3ccco3)=C(O)C(=O)N2Cc2cccnc2)c1 (configuration not stated)	E-selectin induc 33
CC(C)NC(=O)N(C)C[C@@H]1Oc2ccc(NS(=O)(=O)c3cccs3)cc2CC(=O)N([C@@H](C)CO)C[C@@H]1C	none
C/C=C/c1ccc([C@H]2[C@H](CO)N(C(=O)CC)[C@H]2CNC(=O)CC)cc1	none
CCOC(=O)N1CCN(c2c(N3CCOCC3)c(=O)c2=O)CC1	E-selectin induc 204
C[C@@H]1CN([C@H](C)CO)C(=O)c2cccc(NC(=O)Nc3ccc(F)cc3)c2O[C@H]1CN(C)C(=O)NC1CCCCC1	E-selectin induc 66
COc1ccc(S(=O)(=O)N(C)C[C@H]2Oc3c(NS(C)(=O)=O)cccc3C(=O)N([C@H](C)CO)C[C@H]2C)cc1	none
C[C@H](CO)N1C[C@H](C)[C@@H](CN(C)S(C)(=O)=O)Oc2ccc(NC(=O)CCCCCC(=O)Nc3ccccc3N)cc2CC1=O	E-selectin induc 36
COCC(=O)N(C)C[C@H]1Oc2cc(-c3ccc(F)cc3)ccc2S(=O)(=O)N([C@@H](C)CO)C[C@@H]1C	none
CC(C)NC(=O)N(C)C[C@@H]1Oc2c(NS(=O)(=O)c3cccs3)cccc2C(=O)N([C@H](C)CO)C[C@@H]1C	none
COc1ccc(NC(=O)Nc2ccc3c(c2)[C@@H]2C[C@H](CC(=O)NCC4CC4)O[C@@H](CO)[C@@H]2O3)cc1	none
Cc1ccc(NC(=O)C2CSC3(C)CCC(=O)N23)cc1S(=O)(=O)N1CCOCC1 (configuration not stated)	none
O=C(C[C@@H]1CC[C@@H]2[C@H](COC[C@H](O)CN2C(=O)c2cccnc2)O1)NCc1ccc(-c2ccccc2)cc1	none
Cc1ccc(C(=O)NCC(=O)Nc2ccncc2)cc1C	E-selectin induc 204.0
COc1ccc(S(=O)(=O)Nc2cccc3c2O[C@H](CN(C)C(=O)Nc2cccc4ccccc24)[C@H](C)CN([C@H](C)CO)C3=O)cc1	none
O=S(=O)(c1cccc(F)c1)N1CC[C@@H]2[C@H](CO)Nc3ccc(C#Cc4ccccc4F)cc3[C@@H]21	none
